Reference: PubChem BioAssay AID463143 (The Scripps Research Institute Molecular Screening Center, 2010)
The source made the active and inactive calls.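 How the source made its calls: active means fold change in liver X receptor activation above 2; inactive means the rest.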

target: Oxysterols receptor LXR-beta (Homo sapiens) (UniProt P55055); assay: LXR activators, GAL4 reporter, late-stage follow-up, selectivity assay for RORA inverse agonist project, cell-based, luminescence, single concentration, powder samples (AID 463143); settings: HEK293T GAL4-LXR LBD luciferase reporter, 18-24 h; at 10 µM; active compounds read high
Procedure, shortened: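 assay system = HEK293T GAL4-LXR LBD luciferase reporter cells | compound = single nominal dose of 10 µM per compound | evaluation = fold change versus DMSO vehicle | signal = luminescence | repeats = six replicate runs, averaged | schedule = 20 h compound exposure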

Sequence of Oxysterols receptor LXR-beta (Homo sapiens) (P55055 whole entry, looked up, the tested form may be a part): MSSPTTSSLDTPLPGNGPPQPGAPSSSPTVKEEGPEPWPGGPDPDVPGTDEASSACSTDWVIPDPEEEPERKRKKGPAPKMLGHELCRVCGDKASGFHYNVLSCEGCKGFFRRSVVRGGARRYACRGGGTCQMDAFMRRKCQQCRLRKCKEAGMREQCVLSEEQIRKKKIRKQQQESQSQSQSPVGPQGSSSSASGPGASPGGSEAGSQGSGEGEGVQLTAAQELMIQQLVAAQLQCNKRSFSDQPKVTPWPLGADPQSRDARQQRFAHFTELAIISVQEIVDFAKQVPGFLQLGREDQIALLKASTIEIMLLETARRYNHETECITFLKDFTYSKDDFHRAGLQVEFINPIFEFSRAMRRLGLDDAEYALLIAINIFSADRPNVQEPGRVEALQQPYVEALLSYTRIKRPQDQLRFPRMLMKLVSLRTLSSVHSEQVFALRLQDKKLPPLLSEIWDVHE

Row | fold change | SMILES
1 | 1.04 (inactive) | O=C(Nc1ccc(C(O)(C(F)(F)F)C(F)(F)F)cc1)c1ccc(F)cc1Cl
2 | 1.39 (inactive) | O=S(=O)(Nc1ccc(C(O)(C(F)(F)F)C(F)(F)F)cc1)c1cccs1
3 | 1.39 (inactive) | O=C(Nc1ccc(C(O)(C(F)(F)F)C(F)(F)F)cc1)c1ccc(F)cc1F
4 | 0.937 (inactive) | O=C(Nc1ccc(C(O)(C(F)(F)F)C(F)(F)F)cc1)c1c(F)cccc1F
5 | 0.958 (inactive) | O=C(Nc1ccc(C(O)(C(F)(F)F)C(F)(F)F)cc1)c1ccccc1C(F)(F)F
6 | 1.15 (inactive) | O=C(Nc1ccc(C(O)(C(F)(F)F)C(F)(F)F)cc1)c1ccc(Cl)cc1
